Data from ChEMBL document CHEMBL1127084, “Synthesis and structure-activity studies of a series of [(hydroxybenzyl)amino]salicylates as inhibitors of EGF receptor-associated tyrosine kinase activity” (J Med Chem, 1993).

Tests used:
[1] = Inhibition of tyrosine kinase activity in ER 22 membrane fraction by competition with the RRSrc peptide using [32P]-gamma ATP as radioligand; assay type: cell membranes
In short: (§1)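 Enzyme source was membrane fractions of ER 22 cells (CCL 39 cells transfected with EGF receptor). Inhibitors were added at various concentrations and phosphorylation of the peptide was measured.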

[2] = biological target: Epidermal growth factor receptor (Homo sapiens) (UniProt P00533); conditions: ER22; 20 uM
[3] = Inhibition of ER22 EGF-receptor expressing cell membrane tyrosine kinase activity at 100 uM
[4] = Inhibition of ER22 EGF-receptor expressing cell membrane tyrosine kinase activity; in short: as §1
[5] = biological target: Epidermal growth factor receptor (Homo sapiens) (UniProt P00533); conditions: ER22; 10 uM

Chain of Epidermal growth factor receptor (Homo sapiens) (P00533 whole entry): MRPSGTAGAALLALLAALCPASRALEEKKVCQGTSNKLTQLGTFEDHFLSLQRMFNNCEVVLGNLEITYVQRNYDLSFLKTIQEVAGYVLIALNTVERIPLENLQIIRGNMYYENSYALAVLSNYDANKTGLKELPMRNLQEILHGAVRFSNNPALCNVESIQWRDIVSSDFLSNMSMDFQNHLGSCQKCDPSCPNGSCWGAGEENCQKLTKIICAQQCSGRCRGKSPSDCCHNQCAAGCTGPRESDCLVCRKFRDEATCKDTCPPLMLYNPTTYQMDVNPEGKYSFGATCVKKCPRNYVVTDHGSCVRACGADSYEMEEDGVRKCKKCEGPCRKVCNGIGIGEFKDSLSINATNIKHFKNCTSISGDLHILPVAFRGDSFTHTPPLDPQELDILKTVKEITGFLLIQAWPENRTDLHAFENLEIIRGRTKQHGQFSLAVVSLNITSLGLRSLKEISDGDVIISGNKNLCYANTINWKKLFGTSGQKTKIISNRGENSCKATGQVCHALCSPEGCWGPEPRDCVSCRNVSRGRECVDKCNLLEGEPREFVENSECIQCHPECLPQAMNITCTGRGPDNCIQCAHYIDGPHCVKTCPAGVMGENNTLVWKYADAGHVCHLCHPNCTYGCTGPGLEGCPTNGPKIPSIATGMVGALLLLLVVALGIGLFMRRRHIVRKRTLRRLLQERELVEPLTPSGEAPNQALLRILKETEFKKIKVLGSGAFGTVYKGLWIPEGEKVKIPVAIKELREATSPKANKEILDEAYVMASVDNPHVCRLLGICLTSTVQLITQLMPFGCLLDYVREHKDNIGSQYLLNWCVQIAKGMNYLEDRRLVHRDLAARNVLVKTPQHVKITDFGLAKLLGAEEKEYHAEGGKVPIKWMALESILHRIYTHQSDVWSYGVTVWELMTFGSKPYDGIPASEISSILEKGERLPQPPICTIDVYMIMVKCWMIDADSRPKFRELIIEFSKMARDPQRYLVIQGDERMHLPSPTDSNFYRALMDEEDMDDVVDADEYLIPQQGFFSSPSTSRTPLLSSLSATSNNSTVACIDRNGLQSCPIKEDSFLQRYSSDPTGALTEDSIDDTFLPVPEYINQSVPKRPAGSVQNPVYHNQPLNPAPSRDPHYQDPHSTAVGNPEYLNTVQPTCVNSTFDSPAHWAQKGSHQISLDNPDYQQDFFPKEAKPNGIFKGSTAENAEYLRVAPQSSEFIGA

SMILES	IC50 [1] [µM]	further results
COC(=O)c1cc(/N=C/c2ccccc2O)ccc1O	> 100	–
COC(=O)c1cc(/N=C/c2ccc(O)cc2O)ccc1O	> 100	inhibition [2]: 65%
COC(=O)c1cc(/N=C/c2ccc(O)c(O)c2)ccc1O	10	inhibition [2]: 37%
COC(=O)c1cc(/N=C/c2ccc(O)cc2)ccc1O	> 10	–
O=C(O)c1cc(NCc2ccccc2O)ccc1O	25	–
COC(=O)c1cc(NCc2cccc(O)c2)ccc1O	–	inhibition [3]: 37%
COC(=O)c1cc(/N=C/c2cccc(O)c2)ccc1O	> 100	inhibition [2]: 20%
O=C(O)c1cc(/N=C/c2ccccc2O)ccc1O	> 100	–
COC(=O)c1cc(/N=C/c2cc(O)ccc2O)ccc1O	100	–
COC(=O)c1cc(NCc2ccc(O)cc2)ccc1O	–	IC50 [4]: > 10 µM
O=C(O)c1cccc(/N=C/c2cc(O)ccc2O)c1	> 10	–
O=C(O)c1cc(/N=C/c2cc(O)ccc2O)ccc1O	5	–
COC(=O)c1ccc(/N=C/c2cc(O)ccc2O)cc1O	> 10	–
O=C(O)c1cccc(NCc2cc(O)ccc2O)c1	2.4	–
COC(=O)c1cc(/N=C/c2cc(O)ccc2O)ccc1OC	> 100	–

Continued, in another order:

IC50 [1] [µM]	SMILES	further results
1.6	COC(=O)c1cccc(NCc2cc(O)ccc2O)c1	–
45	COC(=O)c1cc(NCc2ccccc2O)ccc1O	–
> 100	COC(=O)c1cc(NCc2cc(OC)ccc2OC)ccc1O	inhibition [2]: 18%
0.6	COC(=O)c1cc(NCc2cc(O)ccc2O)ccc1O	–
5	COC(=O)c1cc(NCc2cc(O)ccc2O)ccc1OC	–
> 10	COC(=O)c1cc(/N=C/c2cc(OC)ccc2OC)ccc1O	inhibition [5]: 14%
0.2	COC(=O)c1ccc(NCc2cc(O)ccc2O)cc1O	–
